Results as given in ChEMBL document CHEMBL4145692, “Discovery of a Locally and Orally Active CXCL12 Neutraligand (LIT-927) with Anti-inflammatory Effect in a Murine Model of Allergic Airway Hypereosinophilia” (J Med Chem, 2018).
Converted amounts (≈) assume the structure as drawn. The source made the active and inactive calls. The calls are words filed in the database; no cut-off is given here.

Legend:
Mus musculus [1] = assay: Anti-inflammatory activity in Balb/c mouse model of hypereosinophilia assessed as inhibition of eosinophil infiltration at 2.5 umol/kg, ip dosed 2 hrs before allergen challenge; type: functional
Summary of the method: (§1)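 Balb/c mice sensitized with OVA/alum i.p. and challenged intranasally with OVA on 3 consecutive days. Compounds given i.p. 2 h before each challenge: neutraligands 350 μmol/kg in PBS/CMC 1%, AMD3100 12.6 μmol/kg, dexamethasone 2.5 μmol/kg. BAL 24 h after the last challenge; absolute eosinophil counts; mean ± SEM, n=6/group.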

Mus musculus [2] = assay: Toxicity in Balb/c mouse model of hypereosinophilia assessed as reduction in body weight at 2.5 umol/kg, ip dosed daily 2 hrs before allergen challenge for 3 days and measured 24 hrs after last dose; type: organism-based; design: scale not given: the % may be the effect or the level left; settings: in vivo
Summary of the method: (§2)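 Same OVA model with i.p. dosing 2 h before each of the three challenges: neutraligands 350 μmol/kg in PBS/CMC 1%, AMD3100 12.6 μmol/kg, dexamethasone 2.5 μmol/kg. Body and spleen weight loss recorded 24 h after three daily administrations; n=6/group.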

Mus musculus [3] = assay: Toxicity in Balb/c mouse model of hypereosinophilia assessed as reduction in spleen weight at 2.5 umol/kg, ip dosed daily 2 hrs before allergen challenge for 3 days and measured 24 hrs after last dose; type: organism-based; design: scale not given: the % may be the effect or the level left; settings: in vivo; summary of the method: as §2
Mus musculus [4] = assay: Inhibition of eosinophil infiltration in Balb/c mouse model of 8 day model of allergic eosinophilic airway inflammation dosed intranasally 2 hrs before ovalbumin challenge by hemocytometry; type: functional, organism-based
Summary of the method: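 Same intranasal OVA model with dose-response treatment in PBS/Cdx 10% given 2 h before each challenge. Percent inhibition of BAL eosinophil recruitment; mean ± SEM, n=6/group.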

Mus musculus [5] = assay: Inhibition of eosinophil infiltration in Balb/c mouse model of 8 day model of allergic eosinophilic airway inflammation at 300 nmol/kg dosed intranasally 2 hrs before ovalbumin challenge by hemocytometry; type: functional; settings: inhaled or nasal
Summary of the method: (§3)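 OVA/alum-sensitized Balb/c mice challenged intranasally with OVA on days 5–7. Compounds at 300 nmol/kg in 10% PBS/Cdx given intranasally 2 h before each challenge. BAL 24 h after the last challenge; eosinophils, neutrophils and lymphocytes counted by hemocytometer and differential cytospin; n=6/group.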

Mus musculus [6] = assay: Toxicity in Balb/c mouse model of hypereosinophilia assessed as induction of liver lesions at 350 umol/kg, ip dosed daily 2 hrs before allergen challenge for […] and measured 24 hrs after last dose by Gomori's trichrome staining based histological analysis; type: organism-based; settings: in vivo
Mus musculus [7] = assay: Toxicity in Balb/c mouse model of hypereosinophilia assessed as prostration at 350 umol/kg, ip dosed daily 2 hrs before allergen challenge for 10 days and measured 24 hrs after last dose; type: organism-based; settings: in vivo
Summary of the method: (§4)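 Mice given 10 daily administrations at 350 μmol/kg. Monitored for weight loss and for signs of toxicity, including prostration and bristly hair.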

[8] = Thermodynamic solubility in pH 7.4 PBS/Cdx buffer incubated for 24 hrs at 22 degC by HPLC method; type: physicochemical; settings: read-out: Therm_solubility
Summary of the method: (§5)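 Powder dissolved to saturation in pH 7.4 PBS (100 mM sodium phosphate, 150 mM NaCl), or in PBS with 10% Cdx, and shaken 24 h. After centrifugation, supernatant quantified by HPLC against a per-compound calibration line prepared from the DMSO stock.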

Mus musculus [9] = assay: Toxicity in Balb/c mouse model of hypereosinophilia assessed as toxic signs at 350 umol/kg, ip dosed daily 2 hrs before allergen challenge for 10 days and measured 24 hrs after last dose; type: organism-based; settings: in vivo; summary of the method: as §4
Mus musculus [10] = assay: Anti-inflammatory activity in Balb/c mouse model of hypereosinophilia assessed as inhibition of eosinophil infiltration at 350 umol/kg, ip dosed 2 hrs before allergen challenge; type: functional; summary of the method: as §1
[11] = Chemical stability in pH 7.4 PBS/Cdx buffer assessed as parent compound remaining at 10 uM incubated for 24 hrs by RP-HPLC method; type: physicochemical; settings: read-out: Stability
Summary of the method: (§6)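 Compound diluted from DMSO stock to 10 μM final (1% DMSO) in PBS pH 7.4, or in PBS with 10% w/w (2-hydroxypropyl)-β-cyclodextrin. Sampled at t0, 2, 4, 6 and 24 h and injected directly onto RP-HPLC. Percent remaining relative to t0 from peak area.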

Mus musculus [12] = assay: Toxicity in Balb/c mouse model of hypereosinophilia assessed as reduction in body weight at 350 umol/kg, ip dosed daily 2 hrs before allergen challenge for 3 days and measured 24 hrs after last dose; type: organism-based; design: scale not given: the % may be the effect or the level left; settings: in vivo; summary of the method: as §2
Mus musculus [13] = assay: Toxicity in Balb/c mouse model of hypereosinophilia assessed as induction of heart lesions at 350 umol/kg, ip dosed daily 2 hrs before allergen challenge for […] and measured 24 hrs after last dose by Gomori's trichrome staining based histological analysis; type: organism-based; settings: in vivo
[14] = Kinetic solubility in pH 7.4 HEPES-BSA buffer at 5 uM incubated for 24 hrs at 20 degC by HPLC method; type: physicochemical; settings: read-out: Kinetic_solubility
Summary of the method: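 Compound added from 10 mM DMSO stock to 5 μM in pH 7.4 HEPES-BSA buffer (1 g/L BSA), shaken 24 h at 20 °C. After centrifugation, supernatant concentration measured by HPLC against 5 and 10 μM standards.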

Mus musculus [15] = assay: Toxicity in Balb/c mouse model of hypereosinophilia assessed as reduction in spleen weight at 12.6 umol/kg, ip dosed daily 2 hrs before allergen challenge for 3 days and measured 24 hrs after last dose; type: organism-based; settings: in vivo; summary of the method: as §2
Mus musculus [16] = assay: Inhibition of macrophages infiltration in Balb/c mouse model of 8 day model of allergic eosinophilic airway inflammation at 300 nmol/kg dosed intranasally 2 hrs before ovalbumin challenge by hemocytometry; type: functional, organism-based
Mus musculus [17] = assay: Toxicity in Balb/c mouse model of hypereosinophilia assessed as reduction in body weight at 12.6 umol/kg, ip dosed daily 2 hrs before allergen challenge for 3 days and measured 24 hrs after last dose; type: organism-based; settings: in vivo; summary of the method: as §2
Mus musculus [18] = assay: Inhibition of lymphocytes infiltration in Balb/c mouse model of 8 day model of allergic eosinophilic airway inflammation at 300 nmol/kg dosed intranasally 2 hrs before ovalbumin challenge by hemocytometry; type: functional, organism-based; summary of the method: as §3
[19] = Solubility in PBS buffer; type: physicochemical; summary of the method: as §5
[20] = Thermodynamic solubility in pH 7.4 PBS buffer incubated for 24 hrs at 22 degC by HPLC method; type: physicochemical; settings: read-out: Therm_solubility; summary of the method: as §5
Mus musculus [21] = assay: Toxicity in Balb/c mouse model of hypereosinophilia assessed as induction of spleen lesions at 350 umol/kg, ip dosed daily 2 hrs before allergen challenge for […] and measured 24 hrs after last dose by Gomori's trichrome staining based histological analysis; type: organism-based; settings: in vivo
Mus musculus [22] = assay: Toxicity in Balb/c mouse model of hypereosinophilia assessed as reduction in body weight at 350 umol/kg, ip dosed daily 2 hrs before allergen challenge for 10 days and measured 24 hrs after last dose; type: organism-based; settings: in vivo; summary of the method: as §4
Mus musculus [23] = assay: Toxicity in Balb/c mouse model of hypereosinophilia assessed as induction of bristly hair at 350 umol/kg, ip dosed daily 2 hrs before allergen challenge for 10 days and measured 24 hrs after last dose; type: organism-based; settings: in vivo; summary of the method: as §4
[24] = Chemical stability in pH 7.4 PBS buffer assessed as parent compound remaining at 10 uM incubated for 24 hrs by RP-HPLC method; type: physicochemical; settings: read-out: Stability; summary of the method: as §6
Mus musculus [25] = assay: Toxicity in Balb/c mouse model of hypereosinophilia assessed as reduction in spleen weight at 350 umol/kg, ip dosed daily 2 hrs before allergen challenge for 3 days and measured 24 hrs after last dose; type: organism-based; design: scale not given: the % may be the effect or the level left; settings: in vivo; summary of the method: as §2
[26] = molecular target: T1, Stromal cell-derived factor 1 (Homo sapiens, UniProt P48061); assay: Binding affinity to Texas Red-labelled CXCL12 (unknown origin) assessed as inhibition of CXCL12-Texas Red binding to EGFP-labeled human CXCR4 expressed in HEK293 cell membranes pre-incubated for 1 hr by FRET-based binding assay
Summary of the method: (§7)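 HEK-293 cells stably expressing human EGFP-CXCR4, 10⁶ cells/ml in HEPES buffer pH 7.4 with 0.1% BSA, 21 °C. CXCL12-Texas Red (100 nM) was preincubated 1 h at room temperature with compound or DMSO, then added at t=150 s. FRET read as loss of EGFP emission at 510 nm (excitation 470 nm) up to equilibrium. Ki from dose-response curves.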

Mus musculus [27] = assay: Toxicity in Balb/c mouse model of hypereosinophilia assessed as induction of kidney lesions at 350 umol/kg, ip dosed daily 2 hrs before allergen challenge for […] and measured 24 hrs after last dose by Gomori's trichrome staining based histological analysis; type: organism-based; settings: in vivo
[28] = molecular target: T1, Stromal cell-derived factor 1; assay: Binding affinity to Texas Red-labelled CXCL12 (unknown origin) assessed as inhibition of CXCL12-Texas Red binding to EGFP-labeled human CXCR4 expressed in HEK293 cell membranes at 5 uM pre-incubated for 1 hr by FRET-based binding assay; summary of the method: as §7
[29] = molecular target: T1, Stromal cell-derived factor 1; assay: Binding affinity to Texas Red-labelled CXCL12 (unknown origin) assessed as inhibition of CXCL12-Texas Red binding to EGFP-labeled human CXCR4 expressed in HEK293 cell membranes at 10 uM pre-incubated for 1 hr by FRET-based binding assay
Summary of the method: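 FRET binding assay in EGFP-CXCR4 HEK-293 cells. Compound at 10 μM preincubated with CXCL12 before addition to the cells; binding read as EGFP emission at 510 nm after CXCL12-Texas Red addition. T134 (20 μM) used as control.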

[30] = molecular target: T1, Stromal cell-derived factor 1; assay: Binding affinity to CXCL12 (unknown origin) assessed as changes in tryptophan fluorescence intensity
Summary of the method: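 Intrinsic Trp fluorescence of CXCL12 (2 μM in Hepes buffer), excitation 285 nm, emission 340 nm, titrated with increasing compound. Kd obtained by fitting a 1:1 binding quadratic model with chemokine fixed at 2 μM. Mean ± SD of three independent experiments.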

[31] = molecular target: T1, Stromal cell-derived factor 1; assay: Binding affinity to Texas Red-labelled CXCL12 (unknown origin) assessed as inhibition of CXCL12-Texas Red binding to EGFP-labeled human CXCR4 expressed in HEK293 cell membranes at 300 uM pre-incubated for 1 hr by FRET-based binding assay; summary of the method: as §7
[32] = molecular target: T1, Stromal cell-derived factor 1; assay: Binding affinity to Texas Red-labelled CXCL12 (unknown origin) assessed as inhibition of CXCL12-Texas Red binding to EGFP-labeled human CXCR4 expressed in HEK293 cell membranes at 30 uM pre-incubated for 1 hr by FRET-based binding assay; summary of the method: as §7

T1 sequence (P48061 whole entry): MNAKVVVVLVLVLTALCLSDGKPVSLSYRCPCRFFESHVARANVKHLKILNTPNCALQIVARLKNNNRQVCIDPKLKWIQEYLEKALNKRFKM

## C[C@@H]1C[C@H]2[C@@H]3CCC4=CC(=O)C=C[C@]4(C)[C@@]3(F)[C@@H](O)C[C@]2(C)[C@@]1(O)C(=O)CO [DEXAMETHASONE]
Mus musculus [1]
  inhibition in vivo at 2.5 µmol/kg: 59%
Mus musculus [2]
  Activity: 10.1%
Mus musculus [3]
  Activity: 43%

## COc1cc(/C=C/C(=O)c2ccc(Cl)cc2)ccc1O
Mus musculus [4]
  IC50: > 500 nmol/kg
Mus musculus [5]
  inhibition in vivo at 0.3 µmol/kg: 47%
Mus musculus [6]
  Activity: Non-Toxic
Mus musculus [7]
  Activity: Non-Toxic
[8]
  solubility thermodynamic at 24 h: > 300 µM
Mus musculus [9]
  Activity: Non-Toxic
Mus musculus [10]
  inhibition in vivo at 350 µmol/kg: 54%
[11]
  remaining at 24 h, 10 µM: 100%
Mus musculus [12]
  Activity: 0%
Mus musculus [13]
  Activity: Non-Toxic
[14]
  solubility kinetic at 24 h, 5 µM: > 5 µM
Mus musculus [15]
  Activity: Non-Toxic
Mus musculus [16]
  inhibition: inactive
Mus musculus [17]
  Activity: Non-Toxic
Mus musculus [18]
  inhibition: inactive
[19]
  solubility: 9 µM (≈ 2.6 µg/mL)
[20]
  solubility thermodynamic at 24 h: 9 µM (≈ 2.6 µg/mL)
Mus musculus [21]
  Activity: Non-Toxic
Mus musculus [22]
  Activity: Non-Toxic
Mus musculus [23]
  Activity: Non-Toxic
[24]
  remaining at 24 h, 10 µM: 100%
Mus musculus [25]
  Activity: 0%
[26]; hek293
  Ki: 53 nM
Mus musculus [27]
  Activity: Non-Toxic

## CCOc1cc(/C=C/C(=O)c2ccc(Cl)cc2)ccc1O
[14]
  solubility kinetic at 24 h, 5 µM: 4.72 µM (≈ 1.43 µg/mL)
[28]
  inhibition: 52%

## COc1cc(/C=C/C(=O)c2ccccc2)ccc1O
[29]
  inhibition: inactive
[14]
  solubility kinetic at 24 h, 5 µM: > 5 µM
[26]
  Ki: > 10000 nM

## O=c1nc(-c2ccc(Cl)cc2)cc(-c2ccc(O)cc2)[nH]1
[30]
  Activity: inactive
[31]
  inhibition: < 5%
Mus musculus [18]
  inhibition: inactive

## COc1cc(/C=C/C(=O)c2ccc3ccccc3c2)ccc1O
[32]
  inhibition: 5%
[14]
  solubility kinetic at 24 h, 5 µM: 0.95 µM (≈ 0.289 µg/mL)

## COc1cc(-c2cc(-c3ccc(Cl)cc3)ncn2)ccc1O
[14]
  solubility kinetic at 24 h, 5 µM: 4.29 µM (≈ 1.34 µg/mL)
[28]
  inhibition: 30%
